High-throughput results deposited in PubChem BioAssay by several laboratories.
Rows were chosen to be rich in hits. Some 2.6% of all compounds tested hit in one or more screens of this group.
iPSC survival up = hiPSC single-cell survival enhancement; 360,000 tested, 0.044% active; survival enhancement, % at 20 µM; AID 602274; ATPlite luminescence; 100% = ROCK inhibitor wells, 0% = DMSO; in the data active = survival enhancement above about 18%;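 note: cells exposed to compounds for 16 hours before the ATP read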
MC4R antag cAMP = antagonists of human melanocortin 4 receptor (MC4R); P32245; 360,000 tested, 0.48% active; MC4R-expressing cells, MTII-stimulated cAMP, LANCE TR-FRET; inhibition, % at 6.5 µM;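 active = inhibition above its plate's cutoff, the mean of tested wells on that plate plus 3 SD, cut at about 29% in these data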;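 note: 0% = Melanotan II alone and 100% = Melanotan II plus saturating MCL0020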
Target sequence (P32245 whole entry, looked up): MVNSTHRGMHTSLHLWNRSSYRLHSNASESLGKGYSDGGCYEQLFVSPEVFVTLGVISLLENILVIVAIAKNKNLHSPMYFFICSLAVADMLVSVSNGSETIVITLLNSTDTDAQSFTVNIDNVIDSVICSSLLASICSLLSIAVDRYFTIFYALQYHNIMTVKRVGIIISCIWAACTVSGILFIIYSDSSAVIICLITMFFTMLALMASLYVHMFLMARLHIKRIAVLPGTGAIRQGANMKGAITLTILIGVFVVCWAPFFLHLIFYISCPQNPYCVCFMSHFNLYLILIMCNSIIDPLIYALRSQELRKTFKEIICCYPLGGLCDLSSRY
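Assay system: U2OS-MC4R stable cell line; Also added: Melanotan II; Technique: Eu-cAMP/anti-cAMP TR-FRET, emission 671 nm; Times: 30-min compound, 1-h challenge, 1-h detection, room temperature.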
Tb MetRS inh = Trypanosoma brucei MetRS inhibition | purified T. brucei MetRS, ATP depletion, Kinase-Glo luminescence | inhibition, % at 11.9 µM | 360,000 tested, 0.4% active | AID 624268;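 active = inhibition above a per-plate cutoff of the control wells' mean inhibition plus 3 SD, cut at about 5.5% in these data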;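 note: 0% = DMSO wells median and 100% = median of wells with control inhibitor compound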
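Assay system: T. brucei methionyl-tRNA synthetase, purified | Medium: HEPES buffer with MgCl2, KCl, DTT, spermine, BSA, pyrophosphatase | Compound: 11.9 µM single point | Incubation: 15 min enzyme-compound preincubation, 2 h reaction, 10 min detection, 25 °C | Measured by: Kinase-Glo luciferase luminescence reporting remaining unconsumed ATP | Measure: % inhibition normalized to control-well medians | Replication: Singlicate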
MC4R barr agon = agonists of human melanocortin 4 receptor (MC4R) beta-arrestin. P32245. U2OS MC4R beta-arrestin complementation, luminescence; percent of melanotan II response, DMSO zero. activation, % at 8.9 µM. 360,000 tested, 0.98% active. AID 540308;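 active = activation above a per-plate cutoff, the mean activation of sample wells on that plate plus 3 SD, cut at about 8% in these data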
Exocytosis inh = lytic granule exocytosis inhibition; inhibition, % at 10 µM; AID 651702; TALL-104 LAMP-1 surface exposure, flow cytometry; cells stimulated with thapsigargin and PMA; 360,000 tested, 0.66% active;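 active = inhibition above about 55%, limit read from the data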
ABCB6 inh MLPCN = inhibitors of human ABC transporter ABCB6; 360,000 tested, 0.19% active; AID 602162; K562-ABCB6 porphyrin accumulation, flow cytometry, 1 h; active compounds read low; fluorescence ratio to DMSO, % at 10 µM; Q9NP58;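 active = fluorescence ratio to DMSO below 75%, the collection mean minus 3 SD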;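 note: signal is porphyrin accumulated inside mitochondria; 100% equals median channel fluorescence of DMSO control wells; lower ratio means ABCB6 inhibition with less porphyrin fluorescence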
ABCB6 inh CP1 = inhibitors of human ABC transporter ABCB6; shares compounds with ABCB6 inh MLPCN; K562-ABCB6 porphyrin accumulation, flow cytometry, 1 h; active compounds read low; ratio response (% of DMSO), % at 10 µM; 700 tested, under 10 active;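 active = repeat-averaged ratio response below 75% of DMSO, the collection mean minus 3 SD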;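 note: median porphyrin fluorescence at 575 nm with 488 nm excitation from mitochondria; lower ratio means less porphyrin signal so ABCB6 inhibition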
Starred values were filed as active, the others as inactive; . = not tested or not shown.

SMILES	iPSC survival up	MC4R antag cAMP	Tb MetRS inh	MC4R barr agon	Exocytosis inh	ABCB6 inh MLPCN	ABCB6 inh CP1
O=C(c1ccc(C(F)(F)F)cc1)N1CCC(=O)N([C@H](COCc2ccc(C(F)(F)F)cc2)Cc2ccccc2)CC1	-0.2	.	-0.6	.	9.9	100.0	.
COc1cccc(C2CC(c3cccs3)=NN2C(=O)CSc2nc3ccccc3o2)c1OC (centres undefined)	-0.5	0.8	-0.4	-0.2	8.3	70.0*	97.0
CC1CCCCN1C(=O)CSc1nnc(-c2ccco2)o1 (centres undefined)	0.6	-4.9	-0.2	-1.2	-1.2	99.0	.
CC(=O)Nc1ccc(OCC(O)CN2C(C)(C)CC(O)CC2(C)C)cc1 (centres undefined)	0.1	2.7	-2.0	3.8	-1.4	98.0	.
COc1ccc(S(=O)(=O)Nc2c(NC3CCCCC3)c3ccccc3oc2=O)cc1	-0.5	-1.4	-1.1	2.1	1.1	71.0*	98.0
CC1=CC(=C(C#N)C#N)C=C(C)N1CCN1CCNCC1	0.2	12.8	-0.1	-1.8	-5.4	94.0	.
Cc1cc2c(C)nc(Cc3ccccc3)nc2o1	6.5	1.7	-0.8	-1.7	-0.8	9.0*	99.0
O=c1c2c(-c3cccs3)csc2ncn1-c1ccccc1	-1.9	12.9	-0.3	0.7	-0.8	47.0*	97.0
CC(C)(C)C(=O)NNC(=O)CCCOc1ccc(Cl)cc1Cl	-0.9	21.2	2.2	1.1	3.9	99.0	.
COC(=O)c1sccc1NC(=O)CC1C(=O)NCCN1C(=O)c1ccc(N(C)C)cc1 (centres undefined)	1.8	11.5	0.1	-1.4	-1.5	97.0	.
COc1ccc(Cl)cc1NC(=O)CCCC(=O)c1ccccc1	1.2	0.9	-0.6	-1.7	7.5	61.0*	99.0
NC(=O)c1cc2cc([N+](=O)[O-])ccc2oc1=O	-0.6	15.9	0.6	-1.1	0.8	98.0	.
CCCC(=O)O[C@@H]1C[C@@H](C)N(C(=O)c2ccccc2)c2ccc(C)cc21	2.8	2.2	-1.7	-0.8	-1.8	72.0*	100.0
CC(C)(C)CN1CCC(Oc2cccc(C(=O)NCCCOc3cccnc3)c2)CC1	0.6	1.3	-1.1	0.7	-0.1	100.0	.
CCNC(=S)N(CCc1ccc(S(N)(=O)=O)cc1)C1CC(=O)N(c2ccccc2)C1=O (centres undefined)	0.5	7.4	-1.0	-1.6	2.2	101.0	.
CCCn1c(N)c(C(=O)COc2ccc(Br)cc2F)c(=O)n(C)c1=O	-0.2	4.7	0.7	-2.9	0.4	108.0	.
Clc1nnc(Cl)c2c1ncn2Cc1ccccc1	0.0	-0.2	-0.1	-3.7	-10.2	73.0*	100.0
Cc1cc2nc(-c3ccc(SCC(=O)Nc4ccc5c(c4)OCCO5)nc3)[nH]c2cc1C	-2.0	18.1	0.0	1.1	27.3	99.0	.
O=C(Oc1ccccc1N1CCOCC1)c1sccc1Br	1.4	9.4	1.0	-0.5	-7.4	95.0	.
O=C(O)c1ccccc1N=Cc1c(O)n(-c2nccs2)c(=O)c2ccccc12	1.3	1.7	-0.1	0.3	5.3	95.0	.
CC(C)(CNC(=O)c1ccc(S(=O)(=O)Nc2cccc(C(F)(F)F)c2)cc1)N1CCOCC1	-0.3	-4.7	0.2	-4.8	4.3	72.0*	102.0
COc1ccc(N(CC(=O)NC(C)C)S(=O)(=O)c2ccc(NC(C)=O)cc2)cc1	-3.3	4.3	-1.1	0.9	0.2	69.0*	98.0
O=C(NC(c1ccc(F)cc1)c1ccc2ccccc2n1)C1CCN(CCOc2ccc(Cl)cc2)CC1 (centres undefined)	-2.0	6.3	0.3	7.9	46.7	88.0	.
